Converted amounts (≈) assume the structure as drawn.
Tests used:
Enterococcus faecalis [1] = assay: Minimum inhibitory concentration against cell wall biosynthesis of vancomycin susceptible (ATCC) Enterococcus faecalis GC 4555; type: functional
Outline: (§1)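 Broth microdilution per NCCLS M7-A3. Mueller–Hinton broth for staphylococci and enterococci, 2-fold serial dilutions of agent. Final inoculum 1–5 × 10^5 CFU/mL.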

Escherichia coli [2] = assay: Minimum inhibitory concentration against cell wall biosynthesis of Escherichia coli GC 4560; type: functional
Streptococcus pneumoniae [3] = assay: Minimum inhibitory concentration against cell wall biosynthesis of penicillin resistant Streptococcus pneumoniae GC 1894 (PRSP) in the presence of 4% bovine serum albumin; type: functional
Staphylococcus aureus [4] = assay: Minimum inhibitory concentration against cell wall biosynthesis of methicillin susceptible Staphylococcus aureus GC 4543; type: functional
Outline: (§2)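 Broth microdilution per NCCLS M7-A3 in Mueller–Hinton broth, aerobic. Agents tested as 2-fold serial dilutions, with a final inoculum of 1–5 × 10^5 CFU/mL. Plates incubated 18–22 h at 35 °C in ambient air. MIC read as the endpoint.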

[5] = Minimum inhibitory concentration against cell wall biosynthesis of methicillin-susceptible Coagulase negative staphylococcus GC 646 (MSCNS); type: functional; outline: as §1
Staphylococcus aureus [6] = assay: Minimum inhibitory concentration against cell wall biosynthesis of methicillin resistant Staphylococcus aureus GC 1131; type: functional; outline: as §2
Enterococcus faecalis [7] = assay: Minimum inhibitory concentration against cell wall biosynthesis of vancomycin resistant Enterococcus faecalis GC 2242 (VRE); type: functional; outline: as §2
[8] = target: UDP-N-acetylglucosamine 1-carboxyvinyltransferase (Escherichia coli K-12, UniProt P0A749); assay: Inhibitory concentration against MurA enzyme in Escherichia coli
Outline: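 Enzyme preincubated with inhibitor 10 min at 37 °C before substrates were added. Reaction ran 30 min at 37 °C and was stopped with malachite green reagent (0.03% malachite green, 1.4% ammonium molybdate, 1.3 N HCl) for phosphate read-out.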

[9] = target: T1, UDP-N-acetylenolpyruvoylglucosamine reductase (Staphylococcus aureus, UniProt P61431); assay: Inhibitory concentration against MurB enzyme in Staphylococcus aureus
T1 sequence (P61431 whole entry): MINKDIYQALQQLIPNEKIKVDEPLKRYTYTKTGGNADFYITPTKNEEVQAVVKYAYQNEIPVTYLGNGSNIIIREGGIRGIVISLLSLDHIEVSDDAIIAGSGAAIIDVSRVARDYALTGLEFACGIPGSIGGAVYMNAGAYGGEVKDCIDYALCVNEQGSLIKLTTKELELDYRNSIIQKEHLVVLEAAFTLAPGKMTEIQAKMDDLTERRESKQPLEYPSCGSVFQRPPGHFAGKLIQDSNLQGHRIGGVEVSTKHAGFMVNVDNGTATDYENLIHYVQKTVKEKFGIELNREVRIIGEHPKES
Outline: (§3)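 Enzyme (20 nM) preincubated 20 min with inhibitor, then substrates added to final 50 µM EP-UNAG and 100 µM NADPH. Activity followed spectrophotometrically. At least six inhibitor concentrations between 1.5 and 50 µM per compound. IC50 from sigmoid Hill curve fit (0–100).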

Streptococcus pneumoniae [10] = assay: Minimum inhibitory concentration against cell wall biosynthesis of penicillin resistant Streptococcus pneumoniae GC 1894 (PRSP); type: functional
Outline: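 Broth microdilution per NCCLS M7-A3, using Mueller–Hinton broth supplemented with 5% sheep blood. Agents tested as 2-fold serial dilutions, with a final inoculum of 1–5 × 10^5 CFU/mL.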

Escherichia coli [11] = assay: Minimum inhibitory concentration against cell wall biosynthesis of Escherichia coli GC 4559; type: functional; outline: as §1
[12] = target: T2, UDP-N-acetylenolpyruvoylglucosamine reductase (Escherichia coli K-12, UniProt P08373); assay: Inhibitory concentration against MurB enzyme in Escherichia coli; outline: as §3
T2 sequence (P08373 whole entry): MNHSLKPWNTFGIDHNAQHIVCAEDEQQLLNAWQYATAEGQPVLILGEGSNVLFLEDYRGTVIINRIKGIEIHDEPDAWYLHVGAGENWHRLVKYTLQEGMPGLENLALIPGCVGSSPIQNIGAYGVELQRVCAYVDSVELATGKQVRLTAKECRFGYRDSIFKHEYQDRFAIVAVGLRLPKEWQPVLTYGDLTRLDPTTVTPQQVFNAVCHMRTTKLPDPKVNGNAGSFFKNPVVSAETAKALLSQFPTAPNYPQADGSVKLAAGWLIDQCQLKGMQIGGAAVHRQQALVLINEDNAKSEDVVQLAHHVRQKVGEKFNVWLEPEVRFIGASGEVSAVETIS

Escherichia coli [13] = assay: Minimal inhibitory concentration against Escherichia coli GC 4560 was determined; type: functional; outline: as §1
Enterococcus faecalis [14] = assay: Minimal inhibitory concentration against vancomycin resistant Enterococcus faecalis was determined; Range = 25-50 uM; type: functional; outline: as §2
Staphylococcus aureus [15] = assay: Minimal inhibitory concentration against methicillin resistant Staphylococcus aureus was determined; Range = 25-50 uM; type: functional; outline: as §2
Staphylococcus aureus [16] = assay: Minimal inhibitory concentration against methicillin susceptible Staphylococcus aureus was determined; Range = 25-50 uM; type: functional; outline: as §2
Enterococcus faecalis [17] = assay: Minimal inhibitory concentration against vancomycin susceptible Enterococcus faecalis was determined; Range = 25-50 uM; type: functional; outline: as §2

Chain of UDP-N-acetylglucosamine 1-carboxyvinyltransferase (P0A749 whole entry): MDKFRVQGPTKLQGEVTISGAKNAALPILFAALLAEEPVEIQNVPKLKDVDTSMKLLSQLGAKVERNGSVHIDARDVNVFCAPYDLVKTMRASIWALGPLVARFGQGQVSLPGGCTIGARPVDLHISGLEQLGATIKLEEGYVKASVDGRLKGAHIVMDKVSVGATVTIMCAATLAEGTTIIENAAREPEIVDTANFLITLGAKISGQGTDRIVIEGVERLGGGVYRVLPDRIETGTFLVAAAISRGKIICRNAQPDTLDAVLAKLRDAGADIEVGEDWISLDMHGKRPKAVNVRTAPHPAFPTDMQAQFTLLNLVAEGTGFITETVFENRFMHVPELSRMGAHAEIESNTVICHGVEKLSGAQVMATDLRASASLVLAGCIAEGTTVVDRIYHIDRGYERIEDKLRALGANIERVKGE

SMILES | MIC (Enterococcus faecalis [1]) [µM] | MIC (Escherichia coli [2]) [µM] | MIC (Streptococcus pneumoniae [3]) [µM] | MIC (Staphylococcus aureus [4]) [µM] | MIC [5] [µM] | MIC (Staphylococcus aureus [6]) [µM] | MIC (Enterococcus faecalis [7]) [µM] | IC50 [8] [µM] | IC50 [9] [µM] | MIC (Streptococcus pneumoniae [10]) [µM] | MIC (Escherichia coli [11]) [µM] | IC50 [12] [µM] | MIC (Escherichia coli [13]) [µM] | MIC (Enterococcus faecalis [14]) [µM] | MIC (Staphylococcus aureus [15]) [µM] | MIC (Staphylococcus aureus [16]) [µM] | MIC (Enterococcus faecalis [17]) [µM]
O=C1N(c2ccc(Cl)cc2)N(c2ccc(Cl)cc2)C(=O)C1(CCCCCCc1ccccc1)CCCCCCc1ccccc1 | > 200 | > 200 | > 200 | 200 (≈ 128 µg/mL) | > 200 | > 200 | 200 (≈ 128 µg/mL) | 9.9 | 8.2 | 100 (≈ 64.2 µg/mL) | > 200 | 7.2 |  |  |  |  | 
CC1(CCCCCCc2ccccc2)C(=O)N(c2ccc(Cl)cc2)N(c2ccc(Cl)cc2)C1=O | 200 (≈ 99.1 µg/mL) | 200 (≈ 99.1 µg/mL) | > 200 | > 200 | > 200 |  | 100 (≈ 49.5 µg/mL) | > 50 | > 50 | 0.78 (≈ 0.386 µg/mL) | > 200 | > 50 |  |  |  |  | 
O=C1C(Cc2ccc(Cl)cc2Cl)C(=O)N(c2ccc(Cl)cc2)N1c1ccc(Cl)cc1 | 100 (≈ 48 µg/mL) | 100 (≈ 48 µg/mL) | > 200 | 50 (≈ 24 µg/mL) | 50 (≈ 24 µg/mL) | 50 (≈ 24 µg/mL) | 50 (≈ 24 µg/mL) | > 50 | 29 | 12.5 (≈ 6 µg/mL) | > 200 | 11 |  |  |  |  | 
O=C(CC1C(=O)N(c2ccc(Cl)cc2)N(c2ccc(Cl)cc2)C1=O)c1ccc(F)cc1 | 50 (≈ 22.9 µg/mL) | 200 (≈ 91.5 µg/mL) | > 200 | 25 (≈ 11.4 µg/mL) | > 200 | 25 (≈ 11.4 µg/mL) | 50 (≈ 22.9 µg/mL) | 8.4 | 5.2 | 25 (≈ 11.4 µg/mL) | > 200 | 5.4 |  |  |  |  | 
O=C1C(Cc2ccccc2Cl)C(=O)N(c2ccc(Cl)cc2)N1c1ccc(Cl)cc1 | > 200 | > 200 | > 200 | > 200 | > 200 |  |  | > 50 | > 50 | 12.5 (≈ 5.57 µg/mL) | > 200 | > 50 |  |  |  |  | 
O=C(CCC1C(=O)N(c2ccc(Cl)cc2)N(c2ccc(Cl)cc2)C1=O)c1ccc(F)cc1 | 100 (≈ 47.1 µg/mL) | 200 (≈ 94.3 µg/mL) | > 200 | 100 (≈ 47.1 µg/mL) | 200 (≈ 94.3 µg/mL) | 100 (≈ 47.1 µg/mL) | 100 (≈ 47.1 µg/mL) | 46.9 | 18 | 50 (≈ 23.6 µg/mL) | > 200 | 13 |  |  |  |  | 
N#Cc1ccccc1-c1ccc(CC2C(=O)N(c3ccc(Cl)cc3)N(c3ccc(Cl)cc3)C2=O)cc1 | 25 (≈ 12.8 µg/mL) | 25 (≈ 12.8 µg/mL) |  | 6.25 (≈ 3.2 µg/mL) | 6.25 (≈ 3.2 µg/mL) |  |  | > 50 | 12 |  | > 200 | 11 | 25 (≈ 12.8 µg/mL) |  |  |  | 
O=C1C(CCOCc2ccccc2)C(=O)N(c2ccc(Cl)cc2)N1c1ccc(Cl)cc1 | 200 (≈ 91.1 µg/mL) | 200 (≈ 91.1 µg/mL) | > 200 | 200 (≈ 91.1 µg/mL) | 200 (≈ 91.1 µg/mL) | 100 (≈ 45.5 µg/mL) | 100 (≈ 45.5 µg/mL) | 33.4 | 11 | 25 (≈ 11.4 µg/mL) | > 200 | 11 |  |  |  |  | 
CC1(CC(=O)c2ccc(F)cc2F)C(=O)N(c2ccc(Cl)cc2)N(c2ccc(Cl)cc2)C1=O | 200 (≈ 97.9 µg/mL) | > 200 | > 200 | > 200 | > 200 |  | 100 (≈ 48.9 µg/mL) | > 50 | > 50 | > 200 | > 200 | 49 |  |  |  |  | 
Cc1c(OCC(=O)c2ccc(F)cc2F)n(-c2ccc(Cl)cc2)n(-c2ccc(Cl)cc2)c1=O | > 200 | > 200 |  |  | > 200 |  |  | > 50 | > 50 |  | > 200 | > 50 |  |  |  |  | 
O=C(CC1(CC(=O)c2ccc(F)cc2F)C(=O)N(c2ccc(Cl)cc2)N(c2ccc(Cl)cc2)C1=O)c1ccc(F)cc1F | 12.5 (≈ 7.87 µg/mL) | 100 (≈ 62.9 µg/mL) | > 200 | 12.5 (≈ 7.87 µg/mL) | 25 (≈ 15.7 µg/mL) | 12.5 (≈ 7.87 µg/mL) | 12.5 (≈ 7.87 µg/mL) | 9.6 | 5.2 | 3.12 (≈ 1.96 µg/mL) | > 200 | 5.8 |  |  |  |  | 
O=C1C(CCSCc2ccccc2)C(=O)N(c2ccc(Cl)cc2)N1c1ccc(Cl)cc1 | 100 (≈ 47.1 µg/mL) | 200 (≈ 94.3 µg/mL) | > 200 | 25 (≈ 11.8 µg/mL) | 50 (≈ 23.6 µg/mL) |  | 50 (≈ 23.6 µg/mL) | 9.8 | 5.1 | 6.25 (≈ 2.95 µg/mL) | > 200 | 5.2 |  |  |  |  | 
CCN(CCC1C(=O)N(c2ccc(Cl)cc2)N(c2ccc(Cl)cc2)C1=O)Cc1ccccc1 | > 200 | > 200 | > 200 | > 200 | > 200 | 200 (≈ 96.5 µg/mL) | 200 (≈ 96.5 µg/mL) | > 50 | > 50 | 100 (≈ 48.2 µg/mL) | > 200 | > 50 |  |  |  |  | 
O=C(CCCC1C(=O)N(c2ccc(Cl)cc2)N(c2ccc(Cl)cc2)C1=O)c1ccc(F)cc1 | 50 (≈ 24.3 µg/mL) | 200 (≈ 97.1 µg/mL) | > 200 | 50 (≈ 24.3 µg/mL) | 100 (≈ 48.5 µg/mL) | 50 (≈ 24.3 µg/mL) | 50 (≈ 24.3 µg/mL) | 32.4 | 11 | 12.5 (≈ 6.07 µg/mL) | > 200 | 10 |  |  |  |  | 
O=C1N(c2ccc(Cl)cc2)N(c2ccc(Cl)cc2)C(=O)C1(CCOCc1ccccc1)CCOCc1ccccc1 | 25 (≈ 14.7 µg/mL) | 200 (≈ 118 µg/mL) | > 200 | 100 (≈ 59 µg/mL) | 200 (≈ 118 µg/mL) | 100 (≈ 59 µg/mL) | 50 (≈ 29.5 µg/mL) | 20.1 | 7.5 | 12.5 (≈ 7.37 µg/mL) | > 200 | 7.2 |  |  |  |  | 
O=C1C(CCCCc2ccccc2)C(=O)N(c2ccc(Cl)cc2)N1c1ccc(Cl)cc1 | 200 (≈ 90.7 µg/mL) | > 200 | > 200 | 200 (≈ 90.7 µg/mL) | 200 (≈ 90.7 µg/mL) | 200 (≈ 90.7 µg/mL) | 100 (≈ 45.3 µg/mL) | 23.8 | 6.8 | 25 (≈ 11.3 µg/mL) | > 200 | 5.6 |  |  |  |  | 
O=C1C(CCCCCc2ccccc2)C(=O)N(c2ccc(Cl)cc2)N1c1ccc(Cl)cc1 | 100 (≈ 46.7 µg/mL) | > 200 | > 200 | 100 (≈ 46.7 µg/mL) | > 200 | 200 (≈ 93.5 µg/mL) | 200 (≈ 93.5 µg/mL) | 42.3 | 32 | 25 (≈ 11.7 µg/mL) | > 200 | 10 |  |  |  |  | 
O=C1C(CCCCCCc2ccccc2)C(=O)N(c2ccc(Cl)cc2)N1c1ccc(Cl)cc1 | 50 (≈ 24.1 µg/mL) | 200 (≈ 96.3 µg/mL) | > 200 | 25 (≈ 12 µg/mL) | 100 (≈ 48.1 µg/mL) | 25 (≈ 12 µg/mL) | 50 (≈ 24.1 µg/mL) | 34.9 | 12 | 6.25 (≈ 3.01 µg/mL) | > 200 | 8.9 |  | 50 (≈ 24.1 µg/mL) | 50 (≈ 24.1 µg/mL) | 50 (≈ 24.1 µg/mL) | 50 (≈ 24.1 µg/mL)
